Tests used:
[1] = Phase I plasma pharmacokinetics after single; assay type: in vivo, human; settings: for Cmax: plasma; for T max: median; for AR (Cmin): Cmin Day 14/Cmin Day 1, mean; for Cmax, Day 1 / Cmin, Day 1: first dose; for AUCtau, Day14 / Cmax, Day 14 / Cmin, Day 14: steady-state
Procedure, shortened: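 Randomized, placebo-controlled, blinded study in healthy adults aged 18–65. Part A gave single inhaled doses of 0.15–15 mg; Part B gave 1, 3 or 10 mg q.d. or 15 mg b.i.d. for 14 days via a capsule dry-powder inhaler, each dose over 15 (±5) min. Serial plasma samples were taken from pre-dose to Day 15 (Part A) or Day 42 (Part B). Drug was assayed by HPLC-MS/MS (LLOQ 10 pg/mL). Accumulation ratio = Cmin Day 14/Cmin Day 1.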

[2] = Phase I safety: adverse events, Part A; assay type: in vivo, human; settings: Part A SAD
[3] = Part A SAD, range across dose levels

## CN(CCC#N)C1CCN(C(=O)Cn2cc(NC(=O)c3cnn4cccnc34)c(-c3cc(Cl)ccc3OC(F)F)n2)CC1 [GDC‐0214]
[1]; Part A SAD, 0.15 mg single inhaled dose, mean
  Cmax: 70.2 pg/mL
[1]; Part A SAD, 0.15 mg
  T max: 17 min
[1]; Part A SAD, 0.5 mg single inhaled dose, mean
  Cmax: 301 pg/mL
[1]; Part A SAD, 0.5 mg, mean
  AUCinf: 2.458 ng·h/mL
  CL/F: 227 L/h
  T 1/2: 37.3 h
  Vz/F: 12264 L
[1]; Part A SAD, 0.5 mg
  T max: 16 min
[1]; Part A SAD, 1.5 mg single inhaled dose, mean
  Cmax: 763 pg/mL
[1]; Part A SAD, 1.5 mg, mean
  AUCinf: 7.32 ng·h/mL
  CL/F: 220 L/h
  T 1/2: 38.7 h
  Vz/F: 12620 L
[1]; Part A SAD, 1.5 mg
  T max: 31 min
[1]; Part A SAD, 5 mg single inhaled dose, mean
  Cmax: 2883 pg/mL
[1]; Part A SAD, 5 mg, mean
  AUCinf: 34.727 ng·h/mL
  CL/F: 149 L/h
  T 1/2: 36.5 h
  Vz/F: 7744 L
[1]; Part A SAD, 5 mg
  T max: 27.5 min
[1]; Part A SAD, 15 mg single inhaled dose, mean
  Cmax: 7270 pg/mL
[1]; Part A SAD, 15 mg, mean
  AUCinf: 96.038 ng·h/mL
  CL/F: 158 L/h
  T 1/2: 39.7 h
  Vz/F: 9116 L
[1]; Part A SAD, 15 mg
  T max: 30 min
[1]; Part A SAD, across cohorts
  dose proportionality of mean Cmax and AUC0-inf: approximately dose‐proportional
[1]; [3]
  mean CL/F: 149 to 227 L/h
  mean apparent volume of distribution (Vz/F): 7740–12,600 L
[1]; Part B MAD, 1 mg q.d. for 14 days, mean
  t 1/2: 38.5 h
[1]; Part B MAD, 1 mg q.d.
  AR (Cmin): 3.0
[1]; Part B MAD, 1 mg q.d., mean
  Cmax, Day 1: 581 pg/mL
  Cmin, Day 1: 59.4 pg/mL
  AUCtau, Day1: 2910 pg·h/mL
  AUCtau, Day14: 5969 pg·h/mL
  Cmax, Day 14: 810 pg/mL
  Cmin, Day 14: 167 pg/mL
[1]; Part B MAD, 3 mg q.d. for 14 days, mean (N 5)
  t 1/2: 32.0 h
[1]; Part B MAD, 3 mg q.d.
  AR (Cmin): 2.79
[1]; Part B MAD, 3 mg q.d., mean
  Cmax, Day 1: 1510 pg/mL
  Cmin, Day 1: 164 pg/mL
  AUCtau, Day1: 8080 pg·h/mL
  AUCtau, Day14: 15,794 pg.h/mL
  Cmax, Day 14: 2115 pg/mL
  Cmin, Day 14: 450 pg/mL
[1]; Part B MAD, 10 mg q.d. for 14 days, mean
  t 1/2: 40.8 h
[1]; Part B MAD, 10 mg q.d.
  AR (Cmin): 3.47
[1]; Part B MAD, 10 mg q.d., mean
  Cmax, Day 1: 3770 pg/mL
  Cmin, Day 1: 517 pg/mL
  AUCtau, Day1: 21,300 pg.h/mL
  AUCtau, Day14: 52,824 pg.h/mL
  Cmax, Day 14: 5982 pg/mL
  Cmin, Day 14: 1780 pg/mL
[1]; Part B MAD, 15 mg b.i.d. for 14 days, mean
  t 1/2: 56.9 h
[1]; Part B MAD, 15 mg b.i.d.
  AR (Cmin): 2.49
[1]; Part B MAD, 15 mg b.i.d., mean
  Cmax, Day 1: 6080 pg/mL
  Cmin, Day 1: 2090 pg/mL
  AUCtau, Day1: 39,500 pg.h/mL
  AUCtau, Day14: 79,907 pg.h/mL
  Cmax, Day 14: 12,423 pg/mL
  Cmin, Day 14: 5260 pg/mL
[1]; Part B MAD, across the three q.d. cohorts
  dose proportionality of Cmax and AUCtau: approximately dose‐proportional
[1]; Part B MAD, q.d. or b.i.d. dosing
  steady-state concentrations achieved by: ≤ 6 days
[1]; after inhalation, across cohorts
  time of peak plasma concentrations post-dose: 15 to 30 min
[2]; 0.15 mg (n = 3)
  AE leading to withdrawal from treatment: 0
  Serious AE: 0
  Total number of AEs: 1
  Total number of deaths: 0
  Total number of participants withdrawn from study due to an AE: 0
[2]; 0.15 mg (n = 3), n (%)
  Related AE: 0
  Total number of participants with at least one AE: 1 (33.3%)
  Upper respiratory tract infection: 0
[2]; 0.5 mg (n = 3)
  AE leading to withdrawal from treatment: 0
  Serious AE: 0
  Total number of AEs: 3
  Total number of deaths: 0
  Total number of participants withdrawn from study due to an AE: 0

Reference: article PMC9099118 (Clinical and Translational Science, 2022)
